Ki, logP and Drug uptake data for 10 molecules are collected here from ChEMBL document CHEMBL1147186, “Dibenzothiazoles as novel amyloid-imaging agents” (Bioorg Med Chem, 2007).

The target in data set [1] is Amyloid-beta precursor protein (Homo sapiens, UniProt P05067). Nature of the data set: Displacement of [3H]PIB from beta amyloid in brain homogenate from Alzheimer's patient. Format: tissue-based. Put shortly: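 Competition binding against [3H]PIB (0.05 nM final) in postmortem AD gray-matter homogenate prepared in PBS pH 7.4. Inhibitors at 10^-5 to 10^-12 mol/L (PBS, under 1% DMSO), incubated 37 °C for 1 h. Bound radioligand was collected by GF/B vacuum filtration, washed three times with PBS and scintillation-counted. Nonspecific binding was defined with 10 µM PIB. Ki was obtained by nonlinear regression.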
Chain of Amyloid-beta precursor protein (P05067 whole entry): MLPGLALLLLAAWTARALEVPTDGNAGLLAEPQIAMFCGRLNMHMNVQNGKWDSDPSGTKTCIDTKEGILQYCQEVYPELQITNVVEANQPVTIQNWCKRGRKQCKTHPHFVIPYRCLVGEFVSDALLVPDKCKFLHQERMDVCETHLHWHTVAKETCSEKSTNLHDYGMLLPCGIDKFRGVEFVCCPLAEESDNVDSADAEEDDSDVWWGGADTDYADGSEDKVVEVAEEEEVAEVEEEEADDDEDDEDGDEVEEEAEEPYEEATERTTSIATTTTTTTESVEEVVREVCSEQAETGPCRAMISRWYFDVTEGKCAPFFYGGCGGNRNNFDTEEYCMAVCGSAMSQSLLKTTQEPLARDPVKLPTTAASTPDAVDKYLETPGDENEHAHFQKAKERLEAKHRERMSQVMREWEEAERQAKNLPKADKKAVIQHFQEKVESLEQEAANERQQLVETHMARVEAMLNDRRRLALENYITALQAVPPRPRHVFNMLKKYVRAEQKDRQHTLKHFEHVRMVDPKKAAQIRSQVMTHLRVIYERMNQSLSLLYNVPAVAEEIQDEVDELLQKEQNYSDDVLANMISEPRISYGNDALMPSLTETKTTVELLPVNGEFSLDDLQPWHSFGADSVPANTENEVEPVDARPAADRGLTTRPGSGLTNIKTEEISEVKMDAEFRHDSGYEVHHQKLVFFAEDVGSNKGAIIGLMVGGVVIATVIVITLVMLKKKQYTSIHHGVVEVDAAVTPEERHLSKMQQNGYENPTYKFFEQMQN
On the technique in general: In a radioligand displacement assay an active substance lowers the binding of a labelled ligand.

Data set [2] can be described thus: Partition coefficient, log P of the compound. Format: physicochemical. The settings on record: octanol/water. Put shortly:
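Shake-flask logP using the [125I] radioligand (RCP >98%) in n-octanol and 0.1 M phosphate buffer pH 7.4. Mixture vortexed 3 min at room temperature and centrifuged 3500 rpm for 5 min. Both phases were weighed and counted; logP is log of the cpm/g octanol to cpm/g buffer ratio. The octanol phase was repartitioned until values were consistent; done in triplicate.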

In data set [3] the test system is Brain. Description: Biodistribution in Swiss-Webster mouse brain at 0.185 MBq, iv after 2 mins. The settings on record: in vivo. Type of data set: ADME, organism-based. Put shortly:
(§1)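 Radioiodinated tracer in saline/ethylene glycol/ethanol/HCl vehicle, single tail-vein injection under anesthesia into 2-month-old Swiss-Webster mice (n = 3 per time point). Animals killed by heart puncture at 2, 30 and 60 min; brain removed, weighed and gamma-counted. Uptake expressed as % injected dose per gram.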

Data set [4] has as its system Brain. Description: Biodistribution in Swiss-Webster mouse brain at 0.185 MBq, iv after 30 mins. Format: ADME, organism-based. The settings on record: in vivo, 0.5 h. The gist of the method:
as §1

Data set [5] relates to Brain. Nature of the data set: Biodistribution in Swiss-Webster mouse brain at 0.185 MBq, iv after 60 mins. The settings on record: in vivo, 1 h. Type of data set: ADME, organism-based. The gist of the method: as §1

On to `Nc1ccc(-c2nc3ccc(-c4nc5ccccc5s4)cc3s2)cc1I`, for which, in data set [1], the Ki (in general, a dissociation constant, usually derived from enzyme kinetics or from competition with a known ligand) is 0.021 µM. In addition, in data set [2], the lipophilicity (logP) (usually the decadic logarithm of the partition coefficient of the neutral form, usually between octanol and water) was 2.7.

`Nc1ccc(-c2nc3ccc(-c4nc5ccc(F)cc5s4)cc3s2)cc1` yielded a Ki in data set [1] of 0.036 µM. This counts as double-digit nanomolar.

In data set [1], `CNc1ccc(-c2nc3ccc(-c4nc5ccc(Cl)cc5s4)cc3s2)cc1` registered a Ki of 0.0068 µM.

In turn, `CNc1ccc(-c2nc3ccc(-c4nc5ccc(F)cc5s4)cc3s2)cc1` yielded a Ki in data set [1] of 0.027 µM.

In data set [1], `COc1ccc2nc(-c3ccc4nc(-c5ccc(N)cc5)sc4c3)sc2c1` came in with a Ki of 0.025 µM.

For `Nc1ccc(-c2nc3ccc(-c4nc5ccccc5s4)cc3s2)cc1[125I]`, the logP in data set [2] is 2.7. Further, the results for the Drug uptake with Brain [3], in the data set with Brain [4] and with Brain [5] were 3.71 % ID/g, 0.78 % ID/g and 0.43 % ID/g, respectively.

As to `Nc1ccc(-c2nc3ccc(-c4nc5ccccc5s4)cc3s2)cc1`, the Ki in data set [1] stood at 0.025 µM.

On to `Nc1ccc(-c2nc3ccc(-c4nc5ccc(Cl)cc5s4)cc3s2)cc1`, for which the inhibition constant (Ki) in data set [1] is 0.034 µM. The Ki values of the last two molecules are within 1.5-fold of each other.

In turn, `CN(C)c1ccc(-c2nc3ccc(-c4nc5ccc(F)cc5s4)cc3s2)cc1` returned a Ki in data set [1] of 0.023 µM. The Ki values of the last two molecules are within 1.5-fold of each other.

Regarding `CNc1ccc(-c2nc3ccc(-c4nc5ccccc5s4)cc3s2)cc1`, the affinity in data set [1], expressed as Ki, was 0.022 µM.
